Hit rate of the full screen: of about 330,000 compounds, about 1,100 (0.33%) were called active. For the sample, actives were picked, then their nearest neighbours and some compounds at random. A number with no mark means an inactive call.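 Rule for the calls: active = versus positive control, 20 µM dose yields 30% or more activation; inactive = the rest.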

This test can be described thus: IRE1-XBP1 pathway stimulators – cell-based, CHO-XBP1 luciferase reporter, luminescence, uHTS, primary screen (AID 463104).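 Note: 100% = tunicamycin at 10 µg/mL and 0% = DMSO only wells.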 The note with it: IRE1-XBP1 UPR activation, at 20 µM, stronger effect = higher value, percent of tunicamycin response, DMSO as zero. In short, it runs like this: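 Material – CHO cell line with stable XBP1 luciferase reporter · Buffer or medium – F12 plus 10% FBS · Compound – single point, 20 µM final compound, 1% DMSO · Schedule – 16-18 h cell attachment at 37 °C, then 6 h compound exposure · Signal – Steady-Glo luminescence read · Benchmarks – high control tunicamycin 10 µg/mL final, low control DMSO vehicle only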
Background: In a reporter assay the amount or activity of a reporter protein is the signal.
Regarding `COC(=O)C1=C(c2ccccc2)C[C@@H]2CC[C@H]1N2C(=O)NCc1ccco1`, the activation is 1.2%. For `COc1cc(Cn2c(N)c(C(=O)NCc3ccco3)c3nc4ccccc4nc32)cc(OC)c1OC` the value was 35.8% (active); for `CC(C(=O)Nc1ccc(Cl)cc1Cl)N1CC=C(c2ccccc2)CC1` (stereo not given), -1.2%.

For `CCOC(=O)c1c(N)n(Cc2ccccc2)c2nc3ccccc3nc12`, the activation is 2.64%. Turning to `CNC(=O)O/N=C(\N)Cc1csc2ccc(Cl)cc12`, the activation was 0.76%.
